PAFAH1B3 FP inh = PAFAH1B3 enzyme inhibitors, primary screen, biochemical, fluorescence polarization, human | recombinant PAFAH1B3, FP-rhodamine probe | inhibition, % at 3.39 µM | 340,000 compounds, 0.28% hits | AID 492972, 2010;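 active means inhibition above the screen-wide average of all tested compounds plus 3 SD, cut at about 25% in these data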;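 further: 0% = enzyme with DMSO only and 100% = wells lacking PAFAH1B3 protein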
PAFAH1B2 inh = PAFAH1B2 enzyme inhibitors, primary screen, biochemical, fluorescence polarization, human | Platelet-activating factor acetylhydrolase IB subunit alpha2 (Homo sapiens), P68402 | inhibition, % at 3.39 µM | recombinant PAFAH1B2, FP-rhodamine activity probe | 340,000 compounds, 1.2% hits;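 active means inhibition above the mean of all tested compounds plus 3 SD, cut at about 24% in these data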;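 further: 0% = enzyme with DMSO and 100% = wells lacking PAFAH1B2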
Target sequence (P68402 whole entry, looked up): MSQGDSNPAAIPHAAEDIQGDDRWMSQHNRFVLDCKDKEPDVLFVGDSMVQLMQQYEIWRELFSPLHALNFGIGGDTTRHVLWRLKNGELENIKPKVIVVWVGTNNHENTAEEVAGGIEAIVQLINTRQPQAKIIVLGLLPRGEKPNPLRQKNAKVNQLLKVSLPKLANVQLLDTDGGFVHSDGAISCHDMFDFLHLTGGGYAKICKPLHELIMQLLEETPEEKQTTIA
ASAP1 inh = inhibitors of human ASAP1 ArfGAP activity, primary screen, biochemical, fluorescence polarization; AID 624377, 2012; ASAP1-stimulated ARF1 GTP hydrolysis, GDP FP detection; inhibition, % at 16.5 µM; 360,000 compounds, 0.19% hits; in the data active means inhibition above about 25%;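 further: 0% = vehicle with enzyme and substrate and 100% = no enzyme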
ARFGAP1 inhibitor = inhibitors of rat ARFGAP1 GAP activity, primary screen, biochemical, fluorescence polarization, GDP tracer; ADP-ribosylation factor GTPase-activating protein 1 (Rattus norvegicus), Q62848; Arfgap1-stimulated ARF1 GTP hydrolysis, GDP FP detection; 360,000 compounds, 0.26% hits; inhibition, % at 16.5 µM;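 active means inhibition above a per-plate limit, mean inhibition of low control wells plus 3 SD, cut at about 25% in these data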;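 further: 0% = DMSO wells with enzyme and 100% = wells lacking Arfgap1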
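system = rat Arfgap1 catalytic domain, aa 1-136 | technique = FP, GDP Alexa 633 tracer displaced from anti-GDP antibody, 620/688 nm | compound = one concentration, 16.5 µM, DMSO 1.26% | medium = HEPES-based buffer, pH 7.5 | timing = compound-enzyme preincubation 20 min, reaction 120 min, detection 60 min, 25 °C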
PAFAH2 inh = PAFAH2 enzyme inhibitors, primary screen, biochemical, fluorescence polarization, human. 340,000 compounds, 0.99% hits. inhibition, % at 3.39 µM. AID 492956, 2010. recombinant PAFAH2, FP-rhodamine activity probe. Platelet-activating factor acetylhydrolase 2, cytoplasmic (Homo sapiens), Q99487;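 active means inhibition above the mean over all tested compounds plus 3 SD, cut at about 30% in these data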;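 further: inhibitors block probe labeling of enzyme so polarization drops; 0% = enzyme with DMSO and 100% = wells lacking PAFAH2 protein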
pPAFAH inh = pPAFAH enzyme inhibitors, primary screen, biochemical, fluorescence polarization, human; AID 463082, 2010; recombinant pPAFAH, FP-rhodamine probe fluorescence polarization; Platelet-activating factor acetylhydrolase (Homo sapiens), Q13093; 330,000 compounds, 1.5% hits; inhibition, % at 3.39 µM;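 active means inhibition above the mean inhibition across the screen plus 3 SD, cut at about 25% in these data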;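 further: inhibitors block binding of the rhodamine activity-based probe so polarization drops; 0% = enzyme with DMSO and 100% = wells lacking pPAFAH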
Target sequence (Q13093 whole entry, looked up): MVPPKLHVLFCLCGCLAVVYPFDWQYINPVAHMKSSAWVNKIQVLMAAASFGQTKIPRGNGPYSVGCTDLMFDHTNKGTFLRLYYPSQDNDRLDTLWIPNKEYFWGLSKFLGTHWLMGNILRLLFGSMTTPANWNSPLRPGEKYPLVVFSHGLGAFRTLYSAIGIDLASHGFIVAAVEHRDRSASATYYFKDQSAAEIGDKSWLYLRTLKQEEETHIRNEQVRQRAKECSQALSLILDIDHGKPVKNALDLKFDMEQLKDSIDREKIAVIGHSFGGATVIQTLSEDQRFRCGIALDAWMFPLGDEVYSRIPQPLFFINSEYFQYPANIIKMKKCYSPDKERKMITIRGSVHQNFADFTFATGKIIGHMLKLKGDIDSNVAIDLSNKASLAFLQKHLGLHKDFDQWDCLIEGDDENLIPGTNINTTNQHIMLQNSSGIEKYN
PAFAH2 confirm = PAFAH2 enzyme inhibitors, confirmation, biochemical, fluorescence polarization, human; shares compounds with PAFAH2 inh; recombinant PAFAH2, FP-rhodamine activity probe; inhibition, % at 3.39 µM; 2,300 compounds, 65% hits;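 active means mean inhibition over three repeats above a set limit taken from the earlier primary screen, cut at about 30% in these data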;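 further: inhibitor blocks binding of rhodamine activity probe so polarization falls; 0% = enzyme with DMSO and 100% = wells lacking PAFAH2 protein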
* hit, by the source's call; x = no result shown. Compounds with a hit are over-represented: about 2.8% of the library has one in this group of screens.

SMILES | PAFAH1B3 FP inh | PAFAH1B2 inh | ASAP1 inh | ARFGAP1 inhibitor | PAFAH2 inh | pPAFAH inh | PAFAH2 confirm
COc1cccc(NC(=O)Nc2cccnc2)c1 | 10 | 6 | -2 | 3 | -7 | 3 | x
COc1ccc(OC)c(/C=C/C(=O)OCC(=O)NCc2ccco2)c1 | 7 | 1 | -9 | -9 | 40* | 0 | 28
O=C(ON=C1CCSCC1)c1ccccc1 | 5 | 1 | -1 | 5 | 78* | 8 | 76*
Cn1cc(CNCc2cn(C)nc2-c2ccc(C3CCCCC3)cc2)cn1 | 1 | -4 | -3 | 7 | -8 | -1 | x
CN(CC(=O)Nc1ccc(N2CCOCC2)cc1)C(=O)c1cccc(Cl)c1Cl | 9 | 6 | -12 | 10 | 0 | -4 | x
O=C(N/N=C/c1cc(Br)cc(Br)c1O)c1ccncc1 | x | x | -7 | -10 | x | 6 | x
CN(C)S(=O)(=O)c1cccc(NC(=O)COC(=O)c2cccn2C)c1 | -1 | 5 | -11 | 12 | 36* | 6 | 22
COCCCN1C(=O)C(CC(=O)NC2CCCCC2)CC(C(=O)N2CCCCCC2)=C1C (centres undefined) | x | x | -2 | -8 | x | x | x
Cc1ccc(S(=O)(=O)N(C)C)cc1NC(=O)COC(=O)c1ccc2c(c1)NC(=O)CS2 | 8 | 4 | -6 | 1 | 52* | 4 | 43*
Cc1cccc(C(C)C)c1NC(=O)COC(=O)CN1C(=O)C2CC=CCC2C1=O (centres undefined) | 4 | 2 | 12 | 18 | 53* | 4 | 37*
COc1ccc(NC(=S)Nc2ccccc2)c(OC)c1 | 1 | 0 | -5 | 14 | 164* | -1 | -1
COc1cc(/C=C2\SC(=O)N(CC(=O)Nc3ccccc3F)C2=O)cc(Cl)c1O | 7 | 2 | -7 | 6 | 18 | -1 | x
CC(C)CNC(=O)COC(=O)c1cccc(S(=O)(=O)NCC(F)(F)F)c1 | 4 | 2 | 0 | 14 | 31* | 13 | 20
O=c1oc(-c2ccccc2)nc2ccsc12 | 4 | -4 | 14 | 4 | 44* | 1 | 30*
COc1cc(NC(=O)c2cccs2)c(C(=O)OCC(=O)NCc2ccco2)cc1OC | -2 | 2 | 9 | 0 | 11 | 4 | x
COc1cc(OC)c(NC(=O)Cn2cnc3sc(C)c(S(=O)(=O)N4CCOCC4)c3c2=O)cc1Cl | -7 | -1 | 4 | -8 | -1 | 5 | x
O=C(NN=C1C2CC3CC(C2)CC1C3)c1ccncc1 | 6 | 1 | 18 | -4 | 4 | 5 | x
C[C@H](NC(=O)C[C@@H]1CC[C@H]2[C@@H](COC[C@H](O)CN2Cc2ccc(C(F)(F)F)cc2)O1)c1ccccc1 | x | x | -7 | -4 | x | x | x
COc1ccccc1N1CCN(C(=O)Cc2c(C(=O)O)[nH]c3ccc(Cl)cc23)CC1 | 8 | 7 | -4 | -10 | 8 | 6 | x
O=C(COC(=O)c1ccc2ncsc2c1)Nc1ccc(OC(F)(F)F)cc1 | -1 | 0 | -5 | -3 | 73* | -10 | 70*
O=C(O)c1cccc(-n2cccc2/C=C\[N+](=O)[O-])c1 | -2 | 1 | 0 | -1 | -3 | 15 | x
COc1ccc(-c2sc3ccc(OC)cc3c2-c2ccc(O)cc2)cc1 | 6 | 9 | 17 | 17 | 15 | 6 | x
O=C(Nc1ccccc1Br)c1ccc(N2CCCC2=O)cc1 | -7 | 0 | -7 | -9 | -7 | -2 | x
Cc1ccc(C(=O)O/N=C(/c2nonc2N)N(C)C)cc1 | 8 | 0 | 0 | 3 | 51* | 21 | 41*
Cc1ccc(/C=c2\sc3nc(-c4ccccc4Br)nn3c2=O)o1 | -2 | 7 | 2 | -6 | 13 | 24 | x
SMILES | PAFAH1B3 FP inh | PAFAH1B2 inh | ASAP1 inh | ARFGAP1 inhibitor | PAFAH2 inh | pPAFAH inh | PAFAH2 confirm
CC1=C(C(=O)N2CCCCCC2)CC(CC(=O)NCCN2CCOCC2)C(=O)N1Cc1ccc(F)cc1 (centres undefined) | x | x | 3 | 1 | x | x | x
CCOC(=O)/C(=C\C=C\N1CCOCC1)C(C)=O | -5 | -4 | -4 | 9 | -1 | 6 | x
CCN(CC)S(=O)(=O)c1ccc2c(c1)nc(CCC(=O)OCC(=O)Nc1c(F)cccc1F)n2C | -5 | 9 | 1 | -7 | 49* | 9 | 46*
CC(c1ccco1)N(C(=O)c1ccccc1NS(=O)(=O)c1cc([N+](=O)[O-])ccc1Cl)c1ccccn1 (centres undefined) | -2 | 1 | -3 | -1 | 63* | 7 | 71*
O=C(COC(=O)c1ccccc1)Nc1ccccc1Br | -7 | -2 | 0 | 14 | 36* | 10 | 25
NC(=O)CN(c1ccccc1)C1SC(=O)N(Cc2ccccc2)C1=O (centres undefined) | -8 | 13 | -14 | -4 | 0 | 1 | x
O=C(COC(=O)C1CC2CCCC(C1)C2=O)Nc1ccc(Cl)cn1 (centres undefined) | 1 | 5 | 1 | -5 | 47* | 7 | 25
O=C(c1cnn2c(C(F)(F)F)cc(-c3ccccc3)nc12)N1CCCc2ccccc21 | -1 | 2 | 6 | -10 | 39* | 6 | 39*
Oc1ccccc1/C=N/NC(=S)NC1CC2C=CC1C2 (centres undefined) | 12 | 9 | 5 | -1 | 57* | 20 | 30
C[C@@H]1CN([C@@H](C)CO)C(=O)CCCn2nncc2CO[C@H]1CN(C)CC1CCCCC1 | x | x | 6 | -4 | x | x | x
C/C(=N/NC(=O)CN1CCN(Cc2ccccc2Cl)CC1)c1ccco1 | -3 | 0 | 6 | -8 | 0 | 7 | x
O=C1c2ccccc2[C@@H]2C[C@@H](O)[C@H](Nc3cccc(C(F)(F)F)c3)CCN12 | 11 | 5 | 2 | 13 | 40* | 23 | 30*
Cc1cc(C(=O)N2CCN(Cc3ccccc3)CC2)ccc1[N+](=O)[O-] | 10 | -2 | -7 | 5 | 119* | -6 | 2
CSc1nc(N)nc2c1ncn2CC(=O)N[C@H](CO)Cc1c[nH]c2ccccc12 | -1 | 7 | 18 | 5 | 38* | 3 | 3
Cc1cccc(N2C(=NC(=O)c3ccccc3)SC3CS(=O)(=O)CC32)c1 (centres undefined) | 8 | 1 | -4 | 2 | 1 | -3 | x
N/C(Cc1ccc(Cl)cc1Cl)=N\OC(=O)c1cccs1 | 3 | 14 | -5 | -4 | 88* | 7 | 84*
CCc1nc2ccc(C(=O)NCCCn3ccnc3)cn2c1N(C)Cc1ccc(Cl)cc1 | x | x | -3 | -16 | x | x | x
COC(=O)CCCC1=CC2=CC(=O)C(C)(OC(=O)c3cccs3)C(=O)C2=CN1c1ccccc1 (centres undefined) | 5 | 6 | -3 | 2 | 3 | 11 | x

Screens as filed in PubChem BioAssay.
